Laboratory results published in ChEMBL document CHEMBL4477254, “Synthesis and biological evaluation of some novel triazole hybrids of curcumin mimics and their selective anticancer activity against breast and prostate cancer cell lines” (Bioorg Med Chem Lett, 2016).
Activity calls are given as the source filed them. The rule behind the calls is not given here.

Assays:
MCF7 [1] = test: Cell cycle arrest in human MCF7 cells assessed as accumulation at G2/M phase at 9 uM after 24 hrs by propidium iodide staining based flow cytometry (reference value: 20.30%); type: functional
Summary of the method: (§1)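 Cells treated 24 h with test compound, MCF-7 at various concentrations and PC-3 at various concentrations; cells harvested, stained with propidium iodide and acquired by flow cytometry for cell cycle phase distribution.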

MCF7 [2] = test: Induction of apoptosis in human MCF7 cells assessed as necrotic cells at 6 uM after 24 hrs by annexin V-FITC/propidium iodide staining based flow cytometry (reference value: 4.76%); type: functional
Summary of the method: (§2)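 Apoptosis by Annexin V-FITC/PI dual staining: MCF-7 cells treated 24 h at 3, 6 and 9 µM, then harvested, stained and acquired by flow cytometry; early apoptotic = AnnexinV+/PI−, live = AnnexinV−/PI−, necrotic = AnnexinV−/PI+.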

MCF7 [3] = test: Induction of apoptosis in human MCF7 cells assessed as early apoptotic cells at 9 uM after 24 hrs by annexin V-FITC/propidium iodide staining based flow cytometry (reference value: 7.36%); type: functional; summary of the method: as §2
MCF7 [4] = test: Induction of apoptosis in human MCF7 cells assessed as late apoptotic cells at 9 uM after 24 hrs by annexin V-FITC/propidium iodide staining based flow cytometry (reference value: 5.25%); type: functional; summary of the method: as §2
MCF7 [5] = test: Induction of apoptosis in human MCF7 cells assessed as late apoptotic cells at 3 uM after 24 hrs by annexin V-FITC/propidium iodide staining based flow cytometry (reference value: 5.25%); type: functional; summary of the method: as §2
MCF7 [6] = test: Induction of apoptosis in human MCF7 cells assessed as viable cells at 9 uM after 24 hrs by annexin V-FITC/propidium iodide staining based flow cytometry (reference value: 82.63%); type: functional; settings: MCF7, 24 h, read-out: Activity
Summary of the method: (§3)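 MCF-7 cells exposed to 3, 6 or 9 μM and PC-3 cells to 4.8 or 8.8 μM for 24 h, then harvested and dual-stained with Annexin V-FITC/PI and read by flow cytometry. Gates: live AnnexinV⁻/PI⁻, early apoptotic AnnexinV⁺/PI⁻, necrotic AnnexinV⁻/PI⁺.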

MCF7 [7] = test: Induction of morphological changes in human MCF7 cells at 1 to 6 uM after 24 hrs by phase contrast microscopy; type: functional, cell-based
Summary of the method: (§4)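 Cells were exposed to a range of concentrations for 24 h. Cell number and morphology, including detachment from the surface, were assessed by phase-contrast microscopy at 10X magnification.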

[8] = Drug metabolism in liver microsomes (unknown origin) assessed as compound remaining at 5 ug/ml after 5 mins in presence of NADPH by UPLC analysis; type: ADME, Microsome; settings: read-out: Drug metabolism
Summary of the method: (§5)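 Microsomal metabolic stability; percentage of compound remaining intact measured after 5 min incubation in presence of microsomes.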

MCF7 [9] = test: Induction of apoptosis in human MCF7 cells assessed as early apoptotic cells at 6 uM after 24 hrs by annexin V-FITC/propidium iodide staining based flow cytometry (reference value: 7.36%); type: functional; summary of the method: as §2
MCF7 [10] = test: Induction of apoptosis in human MCF7 cells assessed as decrease in live cells after 24 hrs by annexin V-FITC/propidium iodide staining based flow cytometry; type: functional, cell-based; summary of the method: as §2
MCF7 [11] = test: Induction of morphological changes in human MCF7 cells assessed as cell detachment at >6 uM after 24 hrs by phase contrast microscopy; type: functional, cell-based; summary of the method: as §4
MCF7 [12] = test: Induction of mitochondrial membrane depolarization in human MCF7 cells at 6 uM after 24 hrs by JC-1 staining based flow cytometry (reference value: 11%); type: functional
MCF7 [13] = test: Induction of apoptosis in human MCF7 cells assessed as increase in early apoptotic cells after 24 hrs by annexin V-FITC/propidium iodide staining based flow cytometry; type: functional, cell-based; summary of the method: as §2
MCF7 [14] = test: Cell cycle arrest in human MCF7 cells assessed as accumulation at S phase at 9 uM after 24 hrs by propidium iodide staining based flow cytometry (reference value: 34.03%); type: functional; summary of the method: as §1
MCF7 [15] = test: Cell cycle arrest in human MCF7 cells assessed as decrease in cells at G0/G1 phase after 24 hrs by propidium iodide staining based flow cytometry; type: functional; summary of the method: as §1
MCF7 [16] = test: Induction of apoptosis in human MCF7 cells assessed as necrotic cells at 9 uM after 24 hrs by annexin V-FITC/propidium iodide staining based flow cytometry (reference value: 4.76%); type: functional; summary of the method: as §2
[17] = biological target: T1, Serine/threonine-protein kinase AKT (Homo sapiens) (UniProt P31751+Q9Y243+P31749); test: Inhibition of Akt phosphorylation at […] in human MCF7 cells at 9 uM after 24 hrs by Western blot analysis; type: cell-based
T1 sequence (P31749 whole entry, looked up): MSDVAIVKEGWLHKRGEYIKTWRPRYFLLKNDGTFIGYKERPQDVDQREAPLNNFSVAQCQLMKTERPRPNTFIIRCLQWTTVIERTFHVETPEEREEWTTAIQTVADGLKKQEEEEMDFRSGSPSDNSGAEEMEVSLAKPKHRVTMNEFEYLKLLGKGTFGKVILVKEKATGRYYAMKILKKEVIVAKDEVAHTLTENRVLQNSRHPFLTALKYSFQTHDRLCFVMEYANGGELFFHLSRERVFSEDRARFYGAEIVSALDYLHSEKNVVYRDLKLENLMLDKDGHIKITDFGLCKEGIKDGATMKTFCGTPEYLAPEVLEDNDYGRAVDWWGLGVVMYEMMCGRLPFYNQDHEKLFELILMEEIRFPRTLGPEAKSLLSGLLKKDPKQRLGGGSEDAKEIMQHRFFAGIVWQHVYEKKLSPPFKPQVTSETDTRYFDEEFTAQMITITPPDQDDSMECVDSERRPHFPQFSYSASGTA
T1 sequence (P31751 whole entry, looked up): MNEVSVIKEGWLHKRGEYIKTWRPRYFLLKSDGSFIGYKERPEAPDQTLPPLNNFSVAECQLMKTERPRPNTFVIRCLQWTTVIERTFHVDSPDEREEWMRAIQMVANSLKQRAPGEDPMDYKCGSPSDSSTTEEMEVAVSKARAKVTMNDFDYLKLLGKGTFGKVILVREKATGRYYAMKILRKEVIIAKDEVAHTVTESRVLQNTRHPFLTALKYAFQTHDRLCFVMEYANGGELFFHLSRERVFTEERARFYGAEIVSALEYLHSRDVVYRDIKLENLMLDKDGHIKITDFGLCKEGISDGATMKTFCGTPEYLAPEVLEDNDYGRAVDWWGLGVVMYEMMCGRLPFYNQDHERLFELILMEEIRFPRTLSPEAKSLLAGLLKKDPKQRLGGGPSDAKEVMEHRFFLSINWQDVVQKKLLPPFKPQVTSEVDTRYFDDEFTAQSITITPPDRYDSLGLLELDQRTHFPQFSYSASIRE
T1 sequence (Q9Y243 whole entry, looked up): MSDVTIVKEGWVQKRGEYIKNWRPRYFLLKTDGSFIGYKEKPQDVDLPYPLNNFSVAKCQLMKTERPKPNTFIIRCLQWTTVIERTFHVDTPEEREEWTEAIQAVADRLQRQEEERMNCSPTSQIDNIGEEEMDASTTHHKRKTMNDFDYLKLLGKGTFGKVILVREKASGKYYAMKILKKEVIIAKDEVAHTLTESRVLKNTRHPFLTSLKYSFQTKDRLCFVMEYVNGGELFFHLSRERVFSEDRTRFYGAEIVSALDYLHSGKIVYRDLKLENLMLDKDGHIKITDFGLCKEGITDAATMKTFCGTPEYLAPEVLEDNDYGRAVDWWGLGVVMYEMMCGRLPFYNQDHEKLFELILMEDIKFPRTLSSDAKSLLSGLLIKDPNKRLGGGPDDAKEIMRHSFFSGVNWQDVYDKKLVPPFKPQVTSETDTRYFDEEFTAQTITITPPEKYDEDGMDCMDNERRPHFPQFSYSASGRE
Summary of the method: (§6)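 Protein expression was analysed by Western blotting of cells harvested after 24 h compound treatment.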

MCF7 [18] = test: Inhibition of colony formation in human MCF7 cells at 3 to 6 uM incubated for 24 hrs measured till day 7 by crystal violet staining based assay; type: functional, cell-based
Summary of the method: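 Cells were treated with a range of concentrations for 24 h. The medium was then replaced with complete medium and cells were grown for 7 days. Colonies were stained with 0.1% crystal violet.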

MCF7 [19] = test: Decrease in Bcl-2 expression in human MCF7 cells at 3 to 9 uM after 24 hrs by Western blot analysis; type: functional, cell-based
Summary of the method: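 MCF-7 or PC-3 cells treated with compound for 24 h, harvested; PCNA, Bax and Bcl-2 protein expression checked by Western blotting.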

MCF7 [20] = test: Cell cycle arrest in human MCF7 cells assessed as accumulation at G0/G1 phase at 3 uM after 24 hrs by propidium iodide staining based flow cytometry (reference value: 45.67%); type: functional; summary of the method: as §1
[21] = Intrinsic hepatic clearance in liver microsomes (unknown origin) assessed per mg of protein at 5 ug/ml in presence of NADPH by UPLC analysis; type: ADME, Microsome; settings: read-out: CLH (converted)
PC-3 [22] = test: Cell cycle arrest in human PC3 cells assessed as accumulation at G2/M phase at 4.8 uM after 24 hrs by propidium iodide staining based flow cytometry (reference value: 2.25%); type: functional; summary of the method: as §1
PC-3 [23] = test: Induction of apoptosis in human PC3 cells assessed as viable cells at 8.8 uM after 24 hrs by annexin V-FITC/propidium iodide staining based flow cytometry (reference value: 92.24%); type: functional; settings: PC-3, 24 h, read-out: Activity; summary of the method: as §3
[24] = Drug metabolism in liver microsomes (unknown origin) assessed as compound remaining at 8 ug/ml after 5 mins in presence of NADPH by UPLC analysis; type: ADME, Microsome; settings: read-out: Drug metabolism; summary of the method: as §5
PC-3 [25] = test: Cell cycle arrest in human PC3 cells assessed as accumulation at G0/G1 phase at 4.8 uM after 24 hrs by propidium iodide staining based flow cytometry (reference value: 72.73%); type: functional; summary of the method: as §1
PC-3 [26] = test: Induction of apoptosis in human PC3 cells assessed as viable cells at 4.8 uM after 24 hrs by annexin V-FITC/propidium iodide staining based flow cytometry (reference value: 92.24%); type: functional; settings: PC-3, 24 h, read-out: Activity; summary of the method: as §3
PC-3 [27] = test: Induction of apoptosis in human PC3 cells assessed as early apoptotic cells at 8.8 uM after 24 hrs by annexin V-FITC/propidium iodide staining based flow cytometry (reference value: 4.44%); type: functional; summary of the method: as §3
[28] = biological target: T1, Serine/threonine-protein kinase AKT (Homo sapiens); test: Inhibition of Akt phosphorylation at […] in human PC3 cells at 8.8 uM after 24 hrs by Western blot analysis; type: cell-based; summary of the method: as §6
[29] = Intrinsic clearance in liver microsomes (unknown origin) assessed per mg of protein at 8 ug/ml in presence of NADPH by UPLC analysis; type: ADME, Microsome
[30] = Half life in liver microsomes (unknown origin) at 8 ug/ml in presence of NADPH by UPLC analysis; type: ADME, Microsome
PC-3 [31] = test: Induction of mitochondrial membrane depolarization in human PC3 cells at 4.8 uM after 24 hrs by JC-1 staining based flow cytometry (reference value: 4.51%); type: functional

## O=C1/C(=C/c2ccccc2F)CN(Cc2cn(Cc3ccc(F)cc3)nn2)C/C1=C\c1ccccc1F
MCF7 [1]
  Activity: 35.11%
MCF7 [2]
  Activity: 4.28%
MCF7 [3]
  Activity: 30.88%
MCF7 [4]
  Activity: 19.59%
MCF7 [5]
  Activity: 16.3%
MCF7 [6]
  viability at 9 µM: 40.3%
MCF7 [7]
  Activity: Active
[8]
  remaining at 5 min, 5 ug/ml: 46%
MCF7 [9]
  Activity: 30.56%
MCF7 [10]
  Activity: Dose-dependent effect
MCF7 [11]
  Activity: Active
MCF7 [12]
  Activity: 85.6%
MCF7 [13]
  Activity: Dose-dependent effect
MCF7 [14]
  Activity: 62.67%
MCF7 [15]
  Activity: Dose-dependent effect
MCF7 [16]
  Activity: 9.22%
[17]
  inhibition: 100%
MCF7 [18]
  inhibition: Active
MCF7 [19]
  Activity: Active
MCF7 [20]
  Activity: 38.9%
[21]
  CLint scaled at 5 ug/ml: 317 L/h/kg

## Cc1ccc(/C=C2\CN(Cc3cn(Cc4ccccc4F)nn3)C/C(=C\c3ccc(C)cc3)C2=O)cc1
PC-3 [22]
  Activity: 8.36%
PC-3 [23]
  viability at 8.8 µM: 80.8%
[24]
  remaining at 5 min, 8 ug/ml: 66%
PC-3 [25]
  Activity: 70.62%
PC-3 [26]
  viability at 4.8 µM: 85.3%
PC-3 [27]
  Activity: 17.54%
[28]
  inhibition: 100%
[29]
  CLint: 87 µL/min/mg
[30]
  half-life at 8 ug/ml: 15.9 min
PC-3 [31]
  Activity: 29.85%
